From ChEMBL document CHEMBL3608304, “Anti-inflammatory Labdane Diterpenoids from Leonurus macranthus” (J Nat Prod, 2015)
Blank lines part the entries; values can stand above or below the compound they belong to.

Tests used:
BV-2 [1] = assay: Inhibition of LPS-activated nitric oxide production in mouse BV2 cells pre-treated for 60 mins before LPS challenge for 24 hrs by Griess assay; assay type: functional, cell-based
Summary of the method: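 LPS-activated BV-2 microglial cells; NO production measured by Griess assay; indomethacin as positive control; results expressed as IC50 (μM).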

[2] = Toxicity against mouse BV2 cells assessed as effect on cell viability at 80 uM incubated for 24 hrs by MTT assay; assay type: cell-based; details: bv-2, 24 h
BV-2 [3] = assay: Inhibition of LPS-activated nitric oxide production in mouse BV2 cells at 80 uM pre-treated for 60 mins before LPS challenge for 24 hrs by Griess assay; assay type: functional

Compound: COc1ccc2c(c1)c(CC(=O)O)c(C)n2C(=O)c1ccc(Cl)cc1 [INDOMETHACIN]
- IC50 (BV-2 [1]): 35.7 µM

Compound: CC(=O)OC[C@@]1(C)[C@H](OC(C)=O)CC[C@]2(C)C(CCC(C)(O)CCO)=C(C)C(=O)[C@@H](OC(C)=O)[C@@H]12 (stereo partly drawn)
- inhibition at 80 µM (BV-2 [3]): 50%

Compound: CC(=O)OC[C@@]1(C)[C@H](O)CC[C@]2(C)C(CCC(C)(O)CCO)=C(C)C(=O)[C@@H](OC(C)=O)[C@@H]12 (stereo partly drawn)
- inhibition at 80 µM (BV-2 [3]): < 50%

Compound: CC(=O)OC[C@@]1(C)[C@H](O)CC[C@@]2(C)[C@H]1CC(=O)[C@@H](C)[C@]21CC[C@@](C)(CCO)O1
- IC50 (BV-2 [1]): 36.9 µM
- Activity [2]: Non-toxic

Compound: CC(=O)O[C@@H]1CC[C@]2(C)C(CCC(C)(O)CCO)=C(C)C(=O)[C@@H](O)[C@H]2[C@@]1(C)CO (stereo partly drawn)
- inhibition at 80 µM (BV-2 [3]): < 50%

Compound: CC(=O)OCC[C@]1(C)CC[C@@]2(O1)[C@H](C)[C@@H](O)[C@@H](OC(C)=O)[C@H]1[C@@](C)(COC(C)=O)[C@H](OC(C)=O)CC[C@@]12C
- IC50 (BV-2 [1]): 11 µM
- Activity [2]: Non-toxic

Compound: CC(=O)OC[C@@]1(C)[C@H](O)CC[C@]2(C)C(CCC(C)(O)CCO)=C(C)C(=O)[C@@H](O)[C@@H]12 (stereo partly drawn)
- IC50 (BV-2 [1]): 53.6 µM
- Activity [2]: Non-toxic

Compound: CC(=O)O[C@@H]1C(=O)[C@@H](C)[C@]2(CC[C@@](C)(CCO)O2)[C@@]2(C)CC[C@@H](OC(C)=O)[C@](C)(CO)[C@H]12
- IC50 (BV-2 [1]): 16.2 µM
- Activity [2]: Non-toxic

Compound: CC(=O)OCCC(C)(O)CCC1=C(C)C(=O)[C@@H](OC(C)=O)[C@H]2[C@@](C)(COC(C)=O)[C@H](OC(C)=O)CC[C@]12C (stereo partly drawn)
- IC50 (BV-2 [1]): 12.7 µM
- Activity [2]: Non-toxic

Compound: CC(=O)OC[C@@]1(C)[C@H](OC(C)=O)CC[C@@]2(C)[C@H]1[C@H](O)C(=O)[C@@H](C)[C@]21CC[C@@](C)(CCO)O1
- IC50 (BV-2 [1]): 41.7 µM
- Activity [2]: Non-toxic

Now from value to compound, other results behind:

- IC50 (BV-2 [1]): 48.1 µM
Compound: CC(=O)OCC[C@]1(C)CC[C@@]2(O1)[C@H](C)C(=O)[C@@H](OC(C)=O)[C@H]1[C@@](C)(COC(C)=O)[C@H](OC(C)=O)CC[C@@]12C
- Activity [2]: Non-toxic

- IC50 (BV-2 [1]): 20.7 µM
Compound: CC(=O)OC[C@@]1(C)[C@H](OC(C)=O)CC[C@@]2(C)[C@H]1[C@H](OC(C)=O)C(=O)[C@@H](C)[C@]21CC[C@@](C)(CCO)O1
- Activity [2]: Non-toxic

- IC50 (BV-2 [1]): 10 µM
Compound: CC(=O)OCC[C@]1(C)CC[C@@]2(O1)[C@H](C)[C@@H](OC(C)=O)[C@@H](O)[C@H]1[C@@](C)(COC(C)=O)[C@H](OC(C)=O)CC[C@@]12C
- Activity [2]: Non-toxic

- IC50 (BV-2 [1]): 45.7 µM
Compound: CC(=O)OCC[C@]1(C)CC[C@@]2(O1)[C@H](C)C(=O)[C@@H](O)[C@H]1[C@@](C)(COC(C)=O)[C@H](O)CC[C@@]12C
- Activity [2]: Non-toxic

- IC50 (BV-2 [1]): 63.7 µM
Compound: CC(=O)OCC[C@]1(C)CC[C@@]2(O1)[C@H](C)C(=O)[C@@H](OC(C)=O)[C@H]1[C@@](C)(COC(C)=O)[C@H](O)CC[C@@]12C
- Activity [2]: Non-toxic

- IC50 (BV-2 [1]): 13.2 µM
Compound: CC(=O)OCC[C@]1(C)CC[C@@]2(O1)[C@H](C)[C@@H](O)C(=O)[C@H]1[C@@](C)(COC(C)=O)[C@H](O)CC[C@@]12C
- Activity [2]: Non-toxic
